According to ChEMBL document CHEMBL1671716, “Antimicrobial susceptibility patterns for recent clinical isolates of anaerobic bacteria in South Korea” (2010):
Values after ≈ are worked out from the molar mass of the structure shown.

Legend:
Eggerthella lenta [1] = experiment: Antimicrobial activity against Eubacterium lentum assessed as percent resistant isolates after 48 hrs by agar dilution method; type: functional
In short: (§1)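 CLSI agar dilution on recent Korean clinical anaerobe isolates. Inoculum 10^5 CFU per spot by replicator. Plates incubated in an anaerobic chamber at 37°C for 48 h. For piperacillin plus tazobactam, tazobactam was held constant at 4 μg/ml. Resistance and susceptibility rates derived from MICs.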

Hoylesella oralis = experiment: Antimicrobial activity against Prevotella oralis after 48 hrs by agar dilution method; type: functional
In short: (§2)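 CLSI agar dilution (M11-A7); inoculum 10^5 CFU applied by replicator; plates incubated anaerobically 48 h at 37°C. For piperacillin-tazobactam, tazobactam held constant at 4 μg/ml.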

Prevotella buccae [2] = experiment: Antimicrobial activity against Prevotella buccae after 48 hrs by agar dilution method; type: functional; conditions: Segatella buccae; in short: as §2
Actinomyces naeslundii = experiment: Antimicrobial activity against Actinomyces naeslundii assessed as percent susceptible isolates after 48 hrs by agar dilution method; type: functional
Bifidobacterium sp. = experiment: Antimicrobial activity against Bifidobacterium sp. assessed as percent resistant isolates after 48 hrs by agar dilution method in presence of 4 ug/ml beta-lactamase inhibitor Tazobactam; type: functional; in short: as §1
Clostridium perfringens [3] = experiment: Antimicrobial activity against Clostridium perfringens after 48 hrs by agar dilution method; type: functional
[4] = test system: Bifidobacterium adolescentis; experiment: Antimicrobial activity against Bifidobacterium adolescentis assessed as percent resistant isolates after 48 hrs by agar dilution method in presence of 4 ug/ml beta-lactamase inhibitor Tazobactam; type: functional; in short: as §1
Fusobacterium varium = experiment: Antimicrobial activity against Fusobacterium varium after 48 hrs by agar dilution method; type: functional; in short: as §2
Clostridioides difficile [5] = experiment: Antimicrobial activity against Clostridium difficile after 48 hrs by agar dilution method; type: functional
[6] = test system: Peptoniphilus asaccharolyticus; experiment: Antimicrobial activity against Peptoniphilus asaccharolyticus assessed as percent resistant isolates after 48 hrs by agar dilution method; type: functional; in short: as §1
Schaalia odontolytica [7] = experiment: Antimicrobial activity against Actinomyces odontolyticus assessed as percent susceptible isolates after 48 hrs by agar dilution method; type: functional
Bacteroides ovatus [8] = experiment: Antimicrobial activity against Bacteroides ovatus after 48 hrs by agar dilution method; type: functional
In short: (§3)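 MICs on clinical anaerobe isolates by the CLSI agar dilution method. Inoculum of 10^5 CFU applied with a Steers replicator. Plates incubated 48 h at 37°C in an anaerobic chamber.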

Parvimonas micra = experiment: Antimicrobial activity against Peptostreptococcus micros assessed as percent susceptible isolates after 48 hrs by agar dilution method; type: functional; in short: as §1
Finegoldia magna = experiment: Antimicrobial activity against Finegoldia magna after 48 hrs by agar dilution method in presence of 4 ug/ml beta-lactamase inhibitor Tazobactam; type: functional; in short: as §2
Schaalia odontolytica [9] = experiment: Antimicrobial activity against Actinomyces odontolyticus after 48 hrs by agar dilution method in presence of 4 ug/ml beta-lactamase inhibitor Tazobactam; type: functional
In short: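 MICs by CLSI agar dilution for piperacillin combined with tazobactam, with tazobactam held constant at 4 μg/ml. Clinical anaerobe isolates inoculated at 10^5 CFU by Steers replicator. Plates kept in an anaerobic chamber at 37°C for 48 h.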

Clostridium perfringens [10] = experiment: Antimicrobial activity against Clostridium perfringens assessed as percent susceptible isolates after 48 hrs by agar dilution method; type: functional
Schaalia meyeri [11] = experiment: Antimicrobial activity against Actinomyces meyeri assessed as percent susceptible isolates after 48 hrs by agar dilution method; type: functional
Fusobacterium mortiferum = experiment: Antimicrobial activity against Fusobacterium mortiferum after 48 hrs by agar dilution method; type: functional; in short: as §2
[12] = test system: Bacteroides thetaiotaomicron; experiment: Antimicrobial activity against Bacteroides thetaiotaomicron after 48 hrs by agar dilution method; type: functional; in short: as §3
[13] = test system: Peptoniphilus asaccharolyticus; experiment: Antimicrobial activity against Peptoniphilus asaccharolyticus after 48 hrs by agar dilution method; type: functional; in short: as §2
Bacteroides fragilis [14] = experiment: Antimicrobial activity against Bacteroides fragilis assessed as percent resistant isolates after 48 hrs by agar dilution method; type: functional; in short: as §1
[15] = test system: Porphyromonas asaccharolytica; experiment: Antimicrobial activity against Porphyromonas asaccharolytica after 48 hrs by agar dilution method in presence of 4 ug/ml beta-lactamase inhibitor Tazobactam; type: functional; in short: as §2
Prevotella intermedia = experiment: Antimicrobial activity against Prevotella intermedia assessed as percent susceptible isolates after 48 hrs by agar dilution method; type: functional; in short: as §2
[16] = test system: Parabacteroides distasonis; experiment: Antimicrobial activity against Bacteroides distasonis assessed as percent resistant isolates after 48 hrs by agar dilution method in presence of 4 ug/ml beta-lactamase inhibitor Tazobactam; type: functional; in short: as §1
Schaalia meyeri [17] = experiment: Antimicrobial activity against Actinomyces meyeri assessed as percent resistant isolates after 48 hrs by agar dilution method; type: functional; in short: as §1
Bacteroides ovatus [18] = experiment: Antimicrobial activity against Bacteroides ovatus assessed as percent susceptible isolates after 48 hrs by agar dilution method; type: functional
Prevotella bivia [19] = experiment: Antimicrobial activity against Prevotella bivia after 48 hrs by agar dilution method in presence of 4 ug/ml beta-lactamase inhibitor Tazobactam; type: functional; in short: as §2
[20] = test system: Bacteroides thetaiotaomicron; experiment: Antimicrobial activity against Bacteroides thetaiotaomicron assessed as percent susceptible isolates after 48 hrs by agar dilution method; type: functional
Eggerthella lenta [21] = experiment: Antimicrobial activity against Eubacterium lentum after 48 hrs by agar dilution method in presence of 4 ug/ml beta-lactamase inhibitor Tazobactam; type: functional; in short: as §2
Bacteroides fragilis [22] = experiment: Antimicrobial activity against Bacteroides fragilis assessed as percent resistant isolates after 48 hrs by agar dilution method in presence of 4 ug/ml beta-lactamase inhibitor Tazobactam; type: functional; in short: as §1
Prevotella bivia [23] = experiment: Antimicrobial activity against Prevotella bivia assessed as percent resistant isolates after 48 hrs by agar dilution method; type: functional; in short: as §1
Actinomyces israelii = experiment: Antimicrobial activity against Actinomyces israelii assessed as percent susceptible isolates after 48 hrs by agar dilution method; type: functional
Eubacterium sp. = experiment: Antimicrobial activity against Eubacterium sp. after 48 hrs by agar dilution method; type: functional; in short: as §2
Clostridioides difficile [24] = experiment: Antimicrobial activity against Clostridium difficile after 48 hrs by agar dilution method in presence of 4 ug/ml beta-lactamase inhibitor Tazobactam; type: functional; in short: as §2
Prevotella bivia [25] = experiment: Antimicrobial activity against Prevotella bivia assessed as percent susceptible isolates after 48 hrs by agar dilution method; type: functional; in short: as §2
[26] = test system: Parabacteroides distasonis; experiment: Antimicrobial activity against Bacteroides distasonis assessed as percent susceptible isolates after 48 hrs by agar dilution method in presence of 4 ug/ml beta-lactamase inhibitor Tazobactam; type: functional
Bacteroides ovatus [27] = experiment: Antimicrobial activity against Bacteroides ovatus assessed as percent resistant isolates after 48 hrs by agar dilution method in presence of 4 ug/ml beta-lactamase inhibitor Tazobactam; type: functional; in short: as §1
Eggerthella lenta [28] = experiment: Antimicrobial activity against Eubacterium lentum after 48 hrs by agar dilution method; type: functional; in short: as §2
Eggerthella lenta [29] = experiment: Antimicrobial activity against Eubacterium lentum assessed as percent susceptible isolates after 48 hrs by agar dilution method; type: functional; in short: as §2
Prevotella buccae [30] = experiment: Antimicrobial activity against Prevotella buccae assessed as percent resistant isolates after 48 hrs by agar dilution method in presence of 4 ug/ml beta-lactamase inhibitor Tazobactam; type: functional, Segatella buccae; in short: as §1
[31] = test system: Bacteroides thetaiotaomicron; experiment: Antimicrobial activity against Bacteroides thetaiotaomicron assessed as percent resistant isolates after 48 hrs by agar dilution method; type: functional; in short: as §1
[32] = test system: Porphyromonas asaccharolytica; experiment: Antimicrobial activity against Porphyromonas asaccharolytica after 48 hrs by agar dilution method; type: functional; in short: as §2

For `CCN1CCN(C(=O)N[C@@H](C(=O)N[C@@H]2C(=O)N3[C@@H]2SC(C)(C)[C@@H]3C(=O)O)c2ccccc2)C(=O)C1=O` [PIPERACILLIN], the Activity (Eggerthella lenta [1]) was 0%, the MIC50 (Hoylesella oralis) was 16 µg/mL (≈ 30.9 µM) and the MIC90 (Hoylesella oralis) was 128 µg/mL (≈ 247 µM). The MIC50 (Prevotella buccae [2]) was 16 µg/mL (≈ 30.9 µM), the MIC90 (Prevotella buccae [2]) was 128 µg/mL (≈ 247 µM) and the Activity (Actinomyces naeslundii) was 92%. For the same compound, the Activity (Bifidobacterium sp.) was 0%, the MIC50 (Clostridium perfringens [3]) was 0.25 µg/mL (≈ 0.483 µM) and the MIC90 (Clostridium perfringens [3]) was 0.5 µg/mL (≈ 0.966 µM). It also gave an Activity [4] of 0%, an MIC (Fusobacterium varium) of 0.06 µg/mL (≈ 0.116 µM) and an MIC50 (Clostridioides difficile [5]) of 4 µg/mL (≈ 7.73 µM). It also gave an MIC90 (Clostridioides difficile [5]) of 8 µg/mL (≈ 15.5 µM), an Activity [6] of 0% and an Activity (Schaalia odontolytica [7]) of 92%. For the same compound, the MIC50 (Bacteroides ovatus [8]) was 128 µg/mL (≈ 247 µM), the MIC90 (Bacteroides ovatus [8]) was > 256 µg/mL and the Activity (Parvimonas micra) was 0%. The MIC50 (Finegoldia magna) was 0.06 µg/mL, the MIC90 (Finegoldia magna) was 0.125 µg/mL and the MIC50 (Schaalia odontolytica [9]) was 0.5 µg/mL. It also gave an MIC90 (Schaalia odontolytica [9]) of 8 µg/mL, an Activity (Clostridium perfringens [10]) of 100% and an Activity (Schaalia meyeri [11]) of 92%. For the same compound, the MIC (Fusobacterium mortiferum) was 0.06 µg/mL (≈ 0.116 µM), the MIC50 [12] was 128 µg/mL (≈ 247 µM) and the MIC90 [12] was > 256 µg/mL. The MIC50 [13] was ≤ 0.06 µg/mL, the MIC90 [13] was ≤ 0.06 µg/mL and the Activity (Bacteroides fragilis [14]) was 27%. The MIC [15] was 0.03 µg/mL, the Activity (Prevotella intermedia) was 100% and the Activity [16] was 7%. The Activity (Schaalia meyeri [17]) was 0%, the Activity (Bacteroides ovatus [18]) was 42% and the MIC50 (Prevotella bivia [19]) was ≤ 0.03 µg/mL. The MIC90 (Prevotella bivia [19]) was 4 µg/mL, the Activity [20] was 42% and the MIC50 (Eggerthella lenta [21]) was 0.5 µg/mL. The MIC90 (Eggerthella lenta [21]) was 8 µg/mL, the Activity (Bacteroides fragilis [22]) was 2% and the Activity (Prevotella bivia [23]) was 11%. It also gave an Activity (Actinomyces israelii) of 92%, an MIC50 (Eubacterium sp.) of 1 µg/mL (≈ 1.93 µM) and an MIC90 (Eubacterium sp.) of 8 µg/mL (≈ 15.5 µM). For the same compound, the MIC50 (Clostridioides difficile [24]) was 4 µg/mL, the MIC90 (Clostridioides difficile [24]) was 8 µg/mL and the Activity (Prevotella bivia [25]) was 78%. It also gave an Activity [26] of 89%, an Activity (Bacteroides ovatus [27]) of 7% and an MIC50 (Eggerthella lenta [28]) of 1 µg/mL (≈ 1.93 µM). The MIC90 (Eggerthella lenta [28]) was 8 µg/mL (≈ 15.5 µM), the Activity (Eggerthella lenta [29]) was 92% and the Activity (Prevotella buccae [30]) was 0%. It also gave an Activity [31] of 51% and an MIC [32] of 0.06 µg/mL (≈ 0.116 µM).
